Measured values as given in paper PMC2677731 (Molecular cell, 2009).
“Also recorded” adds a separate entry of the source.

What was measured:
[1] = test system: human genome (ENCODE array); assay: ChIP-chip, ENCODE tiled arrays; assay type: cell-based; conditions: doxorubicin treatment
How it was run: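 ChIP DNA from human cells expressing wild-type or ΔPHD2 JADE1L, with or without doxorubicin, was amplified, labelled and hybridised to […] human ENCODE tiled arrays. Analysis followed the array maker's standard protocol. Significant binding peaks were counted by position on the gene body, or by distance from TSS/TES when outside coding regions.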

native chromatin = assay: Chromatin pull-down, yeast wild type native chromatin; assay type: binding; conditions: H3-tail dependent, western blot
How it was run: (§1)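 Immunopurified JADE1L or JADE1S complexes from co-transfected cells, normalised by gel, were incubated with purified native chromatin. Chromatin came from yeast (wild type or set1, lacking H3K4me) or from human cells.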

[2] = test system: native wild type chromatin; assay: HAT assay on wild type yeast native chromatin; assay type: biochemical; conditions: chromatin 500 ng, fluorography
How it was run: (§2)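 For acetyltransferase reactions, wild-type or mutant JADE1 complexes were immunopurified from co-transfected cells. They were incubated with 500 ng of native chromatin purified from yeast cells. Assays otherwise followed an earlier published protocol.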

endogenous chromatin = assay: In vivo association with endogenous chromatin; assay type: cell-based
How it was run: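 Tagged JADE1L or JADE1S complexes, wild-type or mutant, were immunopurified from co-transfected human cells. Co-purifying endogenous core histones and complex subunits were resolved by gel staining. Western blots with specific antibodies, including for H3K36me3, followed.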

set1 chromatin = assay: HAT assay on set1; assay type: biochemical, yeast; conditions: chromatin 500 ng, lacking H3K4me
How it was run: as §2

human native chromatin = assay: Chromatin pull-down, human native chromatin; assay type: binding
How it was run: as §1

JADE1L binding at menin gene [1] | binding to yeast native chromatin (native chromatin) | Molecule | HAT activity on wild type yeast chromatin [2] | co-purification of core histones (endogenous chromatin; immunopurified complexes, gel staining) | level of H3K36me3-containing chromatin bound in vivo (endogenous chromatin; western blot, relative to JADE1L) | HAT activity on set1 yeast chromatin (set1 chromatin) | binding to H3K36me3-containing human chromatin in vitro (human native chromatin)
seems to be induced | – | COc1cccc2c1C(=O)c1c(O)c3c(c(O)c1C2=O)C[C@@](O)(C(=O)CO)C[C@@H]3O[C@H]1C[C@H](N)[C@H](O)[C@H](C)O1 [doxorubicin] | – | – | – | – | –
– | efficiently pulled down yeast chromatin | JADE1S: natural smaller 509 amino acid-protein produced by an abundant mRNA splice variant; dimeric complex with HBO1 (protein) MKRGRLPSSSEDSDDNGSLSTTWSQNSRSQHRRSSCSRHEDRKPSEVFRTDLITAMKLHDSYQLNPDEYYVLADPWRQEWEKGVQVPVSPGTIPQPVARVVSEEKSLMFIRPKKYIVSSGSEPPELGYVDIRTLADSVCRYDLNDMDAAWLELTNEEFKEMGMPELDEYTMERVLEEFEQRCYDNMNHAIETEEGLGIEYDEDVVCDVCQSPDGEDGNEMVFCDKCNICVHQACYGILKVPEGSWLCRTCALGVQPKCLLCPKKGGAMKPTRSGTKWVHVSCALWIPEVSIGSPEKMEPITKVSHIPSSRWALVCSLCNEKFGASIQCSVKNCRTAFHVTCAFDRGLEMKTILAENDEVKFKSYCPKHSSHRKPEESLGKGAAQENGAPECSPRNPLEPFASLEQNREEAHRVSVRKQKLQQLEDEFYTFVNLLDVARALRLPEEVVDFLYQYWKLKRKVNFNKPLITPKKDEEDNLAKREQDVLFRRLQLFTHLRQDLERVMIDTDTL | much less active than the JADE1L complex | a full set of core histones co-purified | much higher; also recorded: significantly more H3K36me3 signal | highly active; also recorded: equivalent acetyltransferase activity | can bind H3K36me3-containing chromatin in vitro
